# Measurements as given in ChEMBL document CHEMBL4196022, “Alkynyl-containing phenylthiazoles: Systemically active antibacterial agents effective against methicillin-resistant Staphylococcus aureus (MRSA)” (Eur J Med Chem, 2018).
# The source made the active and inactive calls. No cut-off for these calls is given here.
# What was measured:
# [1] = tested on: Staphylococcus aureus; experiment: Bactericidal activity against methicillin resistant vancomycin-resistant Staphylococcus aureus VRS11a up to 18 hrs by broth microdilution assay; format: functional; details: read-out: MBC99.9
# [2] = tested on: Staphylococcus aureus; experiment: Antibacterial activity against vancomycin-resistant Staphylococcus aureus VRS10 after 20 hrs by broth microdilution assay; format: functional; details: VRS10, 20 h
# Procedure, shortened: (§1)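 Broth microdilution per CLSI in cation-adjusted Mueller Hinton broth. Compounds serially diluted, in triplicate. Incubation at 37 °C for at least 20 hours. MIC taken as the lowest concentration with no visible bacterial growth.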
# [3] = tested on: Staphylococcus aureus; experiment: Antibacterial activity against methicillin-resistant Staphylococcus aureus USA300 infected in Caenorhabditis elegans AU37 assessed as reduction in bacterial burden at 20 ug/ml after 18 hrs relative to control; format: functional; set-up: scale not given: the % may be the effect or the level left
# Procedure, shortened: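 L4-stage C. elegans AU37 infected on USA300 lawns for 6 h and washed with M9 buffer. 25–30 worms per well exposed to 20 μg/mL for 18 h, in triplicate. Worms then lysed and plated on TSA with 5 μg/mL nalidixic acid for 17 h at 37 °C. CFU per worm expressed as % reduction versus PBS.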
# [4] = tested on: Rattus norvegicus; experiment: Volume of distribution at steady state in Sprague-Dawley rat at 2 uM administered as single iv bolus dose by LC-MS/MS analysis; format: ADME, organism-based; details: in vivo
# Procedure, shortened: (§2)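 Male naïve Sprague-Dawley rats (three animals) received an IV bolus of a 2 μM solution. EDTA-K2 blood was sampled over 12 h post dose. Plasma was protein-precipitated with acetonitrile and quantified by LC/MS/MS. Parameters came from two-compartmental pharmacokinetic analysis.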
# [5] = tested on: Staphylococcus aureus; experiment: Antibacterial activity against vancomycin-resistant Staphylococcus aureus VRS11a after 20 hrs by broth microdilution assay; format: functional; procedure, shortened: as §1
# [6] = tested on: Mus musculus; experiment: Induction of inflammation in Balb/c mouse infected with methicillin-resistant Staphylococcus aureus USA300 assessed as swelling around wounded skin area at 2% administered topically twice daily for 5 consecutive days measured 12 hrs post last dose; format: organism-based; details: in vivo, topical_or_ocular
# Procedure, shortened: (§3)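 Female Balb/c mice, 8 weeks old, n=5 per group. Intradermal injection of 40 μL of 1.32×10^9 CFU/mL USA300; a wound formed by ~66 h. Treated topically with a 2% suspension in petroleum jelly twice daily for 5 days; the vehicle group served as control. Wounds excised 12 h after the last dose, homogenized in PBS and plated on mannitol salt agar; sites also observed for redness and swelling.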
# [7] = tested on: Mus musculus; experiment: Induction of inflammation in Balb/c mouse infected with methicillin-resistant Staphylococcus aureus USA300 assessed as redness around wounded skin area at 2% administered topically twice daily for 5 consecutive days measured 12 hrs post last dose relative to control; format: organism-based; details: in vivo, topical_or_ocular; procedure, shortened: as §3
# [8] = tested on: Rattus norvegicus; experiment: Half life in Sprague-Dawley rat at 2 uM administered as single iv bolus dose by LC-MS/MS analysis; format: ADME, organism-based; details: in vivo; procedure, shortened: as §2
# [9] = tested on: Staphylococcus aureus; experiment: Bactericidal activity against methicillin resistant vancomycin-resistant Staphylococcus aureus VRS10 up to 18 hrs by broth microdilution assay; format: functional; details: VRS10, 18 h, read-out: MBC99.9
# [10] = tested on: Staphylococcus aureus; experiment: Ratio of MBC to MIC for vancomycin-resistant Staphylococcus aureus VRS10; format: functional
# Procedure, shortened: (§4)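 MBC/MIC ratio. […] MBC by plating no-growth wells onto tryptic soy agar at 37 °C for at least 18 h; taken as the concentration giving 99.9% growth inhibition.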
# [11] = tested on: Staphylococcus aureus; experiment: Antibacterial activity against methicillin-resistant Staphylococcus aureus NRS123 (USA400) infected in mouse J774 cells at 8 ug/ml after 24 hrs; format: functional, organism-based
# Procedure, shortened: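 J774 macrophages grown in DMEM with 10% FBS at 37 °C, 5% CO2. Infected with USA400 at MOI ~100:1 for 1 h, then washed with gentamicin 50 μg/mL. Treated in triplicate wells for 24 h, washed with gentamicin again and lysed with 0.1% Triton X-100. Lysate plated on tryptic soy agar for 18–22 h; CFU/mL counted.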
# [12] = tested on: Staphylococcus aureus; experiment: Antibacterial activity against methicillin-resistant Staphylococcus aureus USA300 in neutropenic Balb/c mouse thigh infection model assessed as reduction in bacterial burden in thigh at 20 mg/kg, ip administered twice at 2 and 12 hrs post infection and measured at 24 hrs post infection relative to control; format: functional; set-up: scale not given: the % may be the effect or the level left
# Procedure, shortened: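 Female BALB/c mice, 6–8 weeks old, n=5, made neutropenic with i.p. cyclophosphamide 150 and 100 mg/kg on days −4 and −1. Right thigh injected with 100 μL of 5.35×10^7 CFU/mL USA300. […] Thighs harvested at 24 h and counted as CFU/g on mannitol salt agar.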
# [13] = tested on: Staphylococcus aureus; experiment: Antibacterial activity against methicillin-resistant Staphylococcus aureus NRS123 (USA400) after 20 hrs by broth microdilution assay; format: functional; procedure, shortened: as §1
# [14] = tested on: Rattus norvegicus; experiment: AUC in Sprague-Dawley rat at 2 uM administered as single iv bolus dose by LC-MS/MS analysis; format: ADME, organism-based; details: in vivo; procedure, shortened: as §2
# [15] = Efflux ratio of apparent permeability in human Caco2 cells at 10 uM after 60 mins by LC-MS/MS analysis; format: ADME, cell-based; details: caco-2, 1 h
# Procedure, shortened: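 Caco-2 monolayers were seeded at 1 × 10^5 cells/cm2 and differentiated for three weeks. Test article was at 10 μM (1% DMSO) in HBSS-MES pH 6.5 or HBSS-HEPES pH 7.4 and added to the donor side. Incubation ran 60 min (A→B) or 40 min (B→A), and receiver buffer was analysed by LC/MS/MS. Lucifer yellow and fluorescein checked monolayer integrity. Efflux ratio = Papp(B→A)/Papp(A→B).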
# [16] = Half life in human liver microsomes at 0.1 uM preincubated for 5 mins followed by NDAPH addition measured up to 60 mins by HPLC-MS/MS analysis; details: 1 h
# [17] = target: T1, Ditrans,polycis-undecaprenyl-diphosphate synthase ((2E,6E)-farnesyl-diphosphate specific) (Escherichia coli (strain K12), UniProt P60472); experiment: Inhibition of Escherichia coli UPPS using IPP and FPP as substrate preincubated for 30 mins followed by substrate addition measured after 20 mins by malachite green phosphate assay
# T1 sequence (P60472 whole entry): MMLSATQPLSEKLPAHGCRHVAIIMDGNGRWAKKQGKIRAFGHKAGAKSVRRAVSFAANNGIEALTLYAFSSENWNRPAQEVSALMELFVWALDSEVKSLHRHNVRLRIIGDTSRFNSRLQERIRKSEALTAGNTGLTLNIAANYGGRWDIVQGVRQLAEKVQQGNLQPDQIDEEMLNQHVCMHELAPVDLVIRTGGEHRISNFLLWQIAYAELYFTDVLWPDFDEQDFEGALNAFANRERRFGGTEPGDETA
# [18] = tested on: Staphylococcus aureus; experiment: Bactericidal activity against methicillin resistant Staphylococcus aureus NRS123 (USA400) up to 18 hrs by broth microdilution assay; format: functional; details: read-out: MBC99.9
# [19] = tested on: Staphylococcus aureus; experiment: Ratio of MBC to MIC for vancomycin-resistant Staphylococcus aureus VRS11a; format: functional; procedure, shortened: as §4
# [20] = tested on: Staphylococcus aureus; experiment: Ratio of MBC to MIC for methicillin-resistant Staphylococcus aureus NRS123 (USA400); format: functional; procedure, shortened: as §4
# [21] = tested on: Mus musculus; experiment: Toxicity in wounded skin area of Balb/c mouse infected with methicillin-resistant Staphylococcus aureus USA300 at 2% administered topically twice daily for 5 consecutive days measured 12 hrs post last dose; format: organism-based; details: in vivo, topical_or_ocular; procedure, shortened: as §3
# [22] = tested on: Staphylococcus aureus; experiment: Potency index, ratio of vancomycin MIC to compound MIC for antibacterial activity against vancomycin-resistant Staphylococcus aureus VRS11a; format: functional
# [23] = tested on: Staphylococcus aureus; experiment: Potency index, ratio of vancomycin MIC to compound MIC for antibacterial activity against vancomycin-resistant Staphylococcus aureus VRS12; format: functional
# [24] = tested on: HRT-18 cell line; experiment: Cytotoxicity against human HRT18 cells assessed as reduction in cell viability up to 32 ug/ml after 2 hrs by MTS assay; format: cell-based; details: hrt-18, 2 h
structure (smiles),measurement,setting,value
C/C(=N\NC(=N)N)c1sc(-c2ccc(C#CC3CC3)cc2)nc1C,MBC,[1],2 µg/mL
same,MIC,[2],2 µg/mL
same,Activity,[3],90%
same,Vdss,[4],5.51 L
same,MIC,[5],2 µg/mL
same,Activity,[6],Non-Toxic
same,Activity,[7],Non-Toxic
same,t1/2,[8],4.43 h
same,MBC,[9],4 µg/mL
same,Ratio,[10],<=3
same,Activity,[11],inactive
same,Activity,[12],77%
same,MIC,[13],2 µg/mL
same,AUC,[14],690 ng·h/mL
same,Ratio,[15],69
same,t1/2,[16],4.87 h
same,IC50,[17],38 µM
same,MBC,[18],2 µg/mL
same,Ratio,[19],<=3
same,Ratio,[20],<=3
same,Activity,[21],Non-Toxic
same,Ratio,[22],>100
same,Ratio,[23],8
same,Activity,[24],Non-Toxic
